One may read the AUC(0-inf) as the area under the concentration-time curve extrapolated to infinity. Higher therefore signals more exposure. Usually IC50 stands for the midpoint of a concentration-inhibition curve. The term AUC denotes concentration integrated over time. Read a low AUC as less exposure. The term half-life denotes how long it takes for the measured level to halve. A high value points to slow decline. In general, bioavailability refers to the share of a dose that reaches the circulation, judged against a reference dose that is usually intravenous. A low value points to poor availability. By Tmax is commonly meant the time from dosing to the highest level. As a reminder, the Cmax is the highest concentration seen after dosing.

The values that follow come from ChEMBL document CHEMBL1221349, “Novel pyrrolidine heterocycles as CCR1 antagonists” (Bioorg Med Chem Lett, 2010).

A short description of data set [1]: (§1) AUC (0 to infinity) in Sprague-Dawley rat at 5 mg/kg, po. It counts as ADME, organism-based, Plasma. Details: time infinity, dose 5 mg/kg, route oral; call rule not given here. To be noted: Sprague-Dawley, plasma. In short, it runs like this:
(§2)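 Male Sprague-Dawley rats (3–4) were gavaged at 5 mg/kg in 0.5% methyl cellulose, either singly or in a cassette. Serial arterial-cannula blood was drawn up to 6 or 24 h. Parent compound was measured in plasma by LC/MS/MS after protein precipitation. Parameters came from non-compartmental analysis.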

Data set [2] deals with T1, C-C chemokine receptor type 1 (Homo sapiens, UniProt P32246).
T1 sequence (P32246 whole entry): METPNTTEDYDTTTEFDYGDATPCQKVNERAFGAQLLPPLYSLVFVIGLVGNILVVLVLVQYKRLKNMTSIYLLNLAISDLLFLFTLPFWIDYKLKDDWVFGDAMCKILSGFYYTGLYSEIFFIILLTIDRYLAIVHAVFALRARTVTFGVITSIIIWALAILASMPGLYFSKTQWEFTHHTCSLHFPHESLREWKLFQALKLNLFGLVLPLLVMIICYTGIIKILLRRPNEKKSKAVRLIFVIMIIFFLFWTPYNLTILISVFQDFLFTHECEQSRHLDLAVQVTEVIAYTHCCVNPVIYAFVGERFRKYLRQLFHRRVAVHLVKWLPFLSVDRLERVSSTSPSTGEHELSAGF
The data set can be described thus: Displacement of [125I]-MIP1-alpha from human recombinant CCR1 expressed in HEK293 cells after 4 hrs by SPA. It counts as cell-based. In short, it runs like this: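 This was a SPA binding assay on membranes from HEK293 cells stably expressing human CCR1 from an episomal vector. Buffer was 130 mM NaCl, 5 mM KCl, 1 mM MnCl2, 50 mM Tris-HCl pH 7.4, 0.1% BSA, with SPA beads at 10 mg/ml. Compound dilutions were added, then [125I]-MIP1a at 0.1 nM final. Plates were spun 2 min, incubated 4 h, then scintillation-counted.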
In general terms: Displacement assays read how much labelled ligand stays bound in the presence of the test substance.

Data set [3] can be described thus: Metabolic stability in rat liver microsomes assessed as compound remaining at 1 uM after 30 mins. The settings on record: read-out: Stability. The data set is classed as ADME, Microsome. In short, it runs like this: (§3)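 Rat or human liver microsomes (300 nM cytochrome P450) were incubated in phosphate buffer pH 7.4 with test compound and 1 mM NADPH for 30 min at 37 °C. Reactions were stopped with acetonitrile and centrifuged. Samples were analyzed by LC/MS as percent parent remaining at 30 min.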
(In general: Liver microsomes are vesicles of endoplasmic reticulum, rich in cytochrome P450 enzymes.)

A short description of data set [4]: Metabolic stability in human liver microsomes assessed as compound remaining at 1 uM after 30 mins. It counts as ADME, Microsome. The settings on record: read-out: Stability. Summed up: as §3
In a further data set the target is Cytochrome P450 2C19 (Homo sapiens, UniProt P33261). The data set can be described thus: Inhibition of human recombinant CYP2C19 at < 10 uM. To be noted: recombinant enzyme. It counts as ADME. Summed up: (§4)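 Each human recombinant CYP isoenzyme (1A2, 2C9, 2C19, 2D6, 3A4) was run with its own fluorogenic substrate, with test compound up to […]. Fluorescence was read after a defined reaction time. Percent inhibition was fitted against log concentration to give IC50.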

A further data set concerns Rattus norvegicus. The data set is described as §1. The data set is classed as ADME, organism-based, Plasma. Details: time infinity, dose 5 mg/kg, route oral. The settings on record: in vivo. In short, it runs like this:
as §2

Data set [5] is described as follows: Half life in Sprague-Dawley rat plasma at 5 mg/kg, po. It counts as ADME, organism-based. Details: dose 5 mg/kg, route oral. Summed up:
as §2

A short description of data set [6]: Oral bioavailability in Sprague-Dawley rat plasma at 5 mg/kg. It counts as ADME, organism-based. Summed up: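 Male Sprague-Dawley rats (3–4) received an oral gavage of 5 mg/kg in 0.5% methyl cellulose and, separately, 1 mg/kg intravenously via an indwelling catheter. Serial arterial blood was collected. Plasma parent compound was measured by LC/MS/MS after protein precipitation. Bioavailability came from non-compartmental analysis.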

Another data set concerns the target Cytochrome P450 2D6 (Homo sapiens, UniProt P10635). As to the kind of experiment: Inhibition of human recombinant CYP2D6 at < 10 uM. It counts as ADME. The settings on record: recombinant enzyme. In short, it runs like this: as §4
Data set [7] is described as follows: Tmax in Sprague-Dawley rat plasma at 5 mg/kg, po. It counts as ADME, organism-based. Details: dose 5 mg/kg, route oral. In short, it runs like this: as §2
The next data set has as its target Cytochrome P450 2C9 (Homo sapiens, UniProt P11712). As to the kind of experiment: Inhibition of human recombinant CYP2C9 at < 10 uM. To be noted: recombinant enzyme. The data set is classed as ADME. Summed up: as §4
The nature of data set [8]: Cmax in Sprague-Dawley rat plasma at 5 mg/kg, po. The data set is classed as ADME, organism-based. Details: dose 5 mg/kg, route oral. Summed up: as §2
Another data set addresses T2, Cytochrome P450 1A2 (Homo sapiens, UniProt P05177).
T2 sequence (P05177 whole entry): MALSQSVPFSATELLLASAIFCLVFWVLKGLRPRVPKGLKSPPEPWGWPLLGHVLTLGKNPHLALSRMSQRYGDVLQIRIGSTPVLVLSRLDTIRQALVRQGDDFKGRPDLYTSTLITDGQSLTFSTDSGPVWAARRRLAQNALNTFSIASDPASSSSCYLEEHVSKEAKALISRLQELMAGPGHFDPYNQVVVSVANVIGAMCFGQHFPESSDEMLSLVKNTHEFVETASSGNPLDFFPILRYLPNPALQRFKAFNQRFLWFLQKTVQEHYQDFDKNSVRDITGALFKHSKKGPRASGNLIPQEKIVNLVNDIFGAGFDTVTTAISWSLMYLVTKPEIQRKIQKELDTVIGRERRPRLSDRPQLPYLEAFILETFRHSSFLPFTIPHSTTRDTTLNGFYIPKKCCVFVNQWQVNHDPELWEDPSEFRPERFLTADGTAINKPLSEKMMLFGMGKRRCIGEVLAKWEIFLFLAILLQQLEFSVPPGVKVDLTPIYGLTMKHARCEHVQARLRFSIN
The data set can be described thus: Inhibition of human recombinant CYP1A2 at < 10 uM. The settings on record: recombinant enzyme. It counts as ADME. Summed up:
as §4

A further data set addresses Cytochrome P450 3A4 (Homo sapiens, UniProt P08684). As to the kind of experiment: Inhibition of human recombinant CYP3A4 at < 10 uM. The settings on record: recombinant enzyme. The data set is classed as ADME. Summed up: as §4
The nature of data set [9]: Antagonist activity at CCR1 in human THP1 cells assessed as inhibition of CCL3-induced chemotaxis after 3 hrs. To be noted: thp-1.

SMILES strings stand for the structures.

Cytochrome P450 2C9, sequence (P11712 whole entry): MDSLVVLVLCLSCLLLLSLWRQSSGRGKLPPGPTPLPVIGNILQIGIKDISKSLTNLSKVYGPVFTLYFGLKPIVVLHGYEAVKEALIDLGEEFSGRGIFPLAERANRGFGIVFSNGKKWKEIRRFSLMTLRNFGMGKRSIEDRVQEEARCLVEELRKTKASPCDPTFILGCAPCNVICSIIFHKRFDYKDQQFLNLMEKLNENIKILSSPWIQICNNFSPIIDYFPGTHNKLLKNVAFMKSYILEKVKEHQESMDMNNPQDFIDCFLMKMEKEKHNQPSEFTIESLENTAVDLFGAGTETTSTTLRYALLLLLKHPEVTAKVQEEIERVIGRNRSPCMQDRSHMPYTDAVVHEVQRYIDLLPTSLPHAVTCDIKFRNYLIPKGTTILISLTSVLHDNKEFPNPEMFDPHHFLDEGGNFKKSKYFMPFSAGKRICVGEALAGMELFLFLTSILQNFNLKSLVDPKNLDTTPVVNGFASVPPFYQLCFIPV
Cytochrome P450 3A4, sequence (P08684 whole entry): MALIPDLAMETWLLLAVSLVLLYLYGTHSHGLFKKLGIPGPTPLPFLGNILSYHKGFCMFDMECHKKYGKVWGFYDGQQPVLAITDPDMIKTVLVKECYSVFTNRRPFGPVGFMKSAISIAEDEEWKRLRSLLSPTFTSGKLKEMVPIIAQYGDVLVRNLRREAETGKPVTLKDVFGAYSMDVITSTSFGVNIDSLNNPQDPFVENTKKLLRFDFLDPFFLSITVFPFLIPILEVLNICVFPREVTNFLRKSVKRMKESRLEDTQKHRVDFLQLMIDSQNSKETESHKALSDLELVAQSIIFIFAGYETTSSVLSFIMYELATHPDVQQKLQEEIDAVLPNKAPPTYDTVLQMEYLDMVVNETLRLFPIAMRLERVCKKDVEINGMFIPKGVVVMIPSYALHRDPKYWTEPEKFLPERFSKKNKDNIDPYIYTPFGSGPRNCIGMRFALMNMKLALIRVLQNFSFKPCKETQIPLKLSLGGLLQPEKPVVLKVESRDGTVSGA
Cytochrome P450 2C19, sequence (P33261 whole entry): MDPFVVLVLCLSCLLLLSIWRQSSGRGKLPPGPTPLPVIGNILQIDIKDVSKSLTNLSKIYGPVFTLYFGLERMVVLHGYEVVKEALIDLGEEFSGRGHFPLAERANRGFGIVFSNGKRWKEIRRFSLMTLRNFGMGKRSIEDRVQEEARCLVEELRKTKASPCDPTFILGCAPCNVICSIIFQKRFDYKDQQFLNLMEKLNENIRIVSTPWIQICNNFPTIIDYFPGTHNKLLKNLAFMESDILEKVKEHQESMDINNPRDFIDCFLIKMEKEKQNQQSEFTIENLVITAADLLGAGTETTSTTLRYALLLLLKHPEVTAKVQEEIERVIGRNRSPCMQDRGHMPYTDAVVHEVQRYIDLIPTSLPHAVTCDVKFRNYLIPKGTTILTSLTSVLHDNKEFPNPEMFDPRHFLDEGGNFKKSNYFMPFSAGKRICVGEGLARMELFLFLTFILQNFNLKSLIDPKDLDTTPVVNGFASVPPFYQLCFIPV
Cytochrome P450 2D6, sequence (P10635 whole entry): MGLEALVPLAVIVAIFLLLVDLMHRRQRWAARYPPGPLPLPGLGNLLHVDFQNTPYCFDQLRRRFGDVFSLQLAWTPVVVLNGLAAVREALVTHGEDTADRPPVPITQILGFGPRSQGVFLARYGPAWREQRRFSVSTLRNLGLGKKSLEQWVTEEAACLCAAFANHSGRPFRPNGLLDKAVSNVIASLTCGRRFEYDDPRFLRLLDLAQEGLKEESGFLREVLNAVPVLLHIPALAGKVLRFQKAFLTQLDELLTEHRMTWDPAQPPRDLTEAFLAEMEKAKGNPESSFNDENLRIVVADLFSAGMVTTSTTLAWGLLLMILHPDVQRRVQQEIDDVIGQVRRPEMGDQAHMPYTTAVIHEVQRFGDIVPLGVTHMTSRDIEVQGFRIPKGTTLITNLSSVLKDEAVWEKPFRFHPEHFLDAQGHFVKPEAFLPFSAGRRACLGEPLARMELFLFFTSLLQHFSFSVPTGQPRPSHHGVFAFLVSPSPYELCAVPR

Regarding `O=C(Nc1ccc(C(F)(F)F)cc1)N1CCCC1c1nccn1Cc1ccc(Cl)cc1` (stereo not given), in data set [1], the total exposure AUC(0-inf) was found to be 100 ng·h/mL. Moreover, the IC50 in [2] was 0.065 µM. In addition, the remaining at 0.5 h, 1 µM amounted to 55% in [3] and 39% in [4].

For `O=C(Nc1ccc(C(F)(F)F)cc1)N1CCC[C@@H]1c1nnnn1Cc1ccc(Cl)cc1`, the IC50 in [2] was found to be 0.02 µM. In addition, the figures for the remaining at 0.5 h, 1 µM in data set [3] and in data set [4] were 25% and 59%, respectively.

For `O=C(Nc1ccc(C(F)(F)F)cc1)N1CCC[C@@H]1c1ncnn1Cc1ccc(Cl)cc1`, the area under the curve AUC(0-inf) in data set [1] amounted to 4460 ng·h/mL. Further, in [2], the concentration for half-maximal inhibition (IC50) was 0.032 µM. Also, the remaining at 0.5 h, 1 µM is 81% in data set [3] and 61% in data set [4].

Turning to `Cc1nc([C@H]2CCCN2C(=O)Nc2ccc(C(F)(F)F)cc2)n(Cc2ccc(Cl)cc2)n1`, the IC50 in [2] was found to be 0.81 µM.

For `O=C(Nc1ccc(C(F)(F)F)cc1)N1CCC[C@@H]1c1nncn1Cc1ccc(Cl)cc1`, the AUC(0-inf) in data set [1] was 657 ng·h/mL. In data set [2], the IC50 was 0.017 µM. Moreover, the remaining at 0.5 h, 1 µM is 41% in [3] and 52% in [4].

For the molecule `Cc1nnc([C@H]2CCCN2C(=O)Nc2ccc(C(F)(F)F)cc2)n1Cc1ccc(Cl)cc1`, the “inhibition (INH)” value at Cytochrome P450 2C19, at Cytochrome P450 2D6, at Cytochrome P450 2C9, at Cytochrome P450 1A2 and at Cytochrome P450 3A4 was “Not Active” throughout. This molecule also yielded an AUC with Rattus norvegicus of 7649 ng·h/mL. The same molecule showed a half-life in [5] of 3.8 h. The same molecule yielded a bioavailability in data set [6] of 26%. Further, in data set [7], the Tmax stood at 1.1 h. In data set [2], the half-inhibitory concentration (IC50) came to 0.069 µM. In addition, the values for the remaining at 0.5 h, 1 µM in [3] and in data set [4] were 87% and 100%, respectively. Further, in [8], the highest level (Cmax) was 1120 ng/mL.

For the molecule `CN(Cc1ccc(Cl)cc1)C(=O)[C@H]1CCCN1C(=O)Nc1ccc(C(F)(F)F)cc1`, in data set [9], the half-maximal inhibitory concentration (IC50) worked out at 0.022 µM.
